32 compounds from ChEMBL document CHEMBL2062521, “Discovery of 1-(β-amino substituted-β-alanyl)-N,N-dimethylindoline-2-carboxamides as novel nonpeptide antagonists of nociceptin/orphanin FQ receptor: efficient design, synthesis, and structure-activity relationship studies” (Eur J Med Chem, 2012) can be followed below.

The source made the active and inactive calls. No cut-off for these calls is given here.

Data set [1] is filed under the species Homo sapiens. Put plainly: Selectivity ratio of Ki for human recombinant MOP receptor to Ki for human recombinant ORL1 receptor.
The target in data set [2] is T1, Nociceptin receptor (Homo sapiens, UniProt P41146). Kind of data set: Displacement of [3H]N/OFQ from human recombinant ORL1 receptor expressed in HEK293 cells after 45 mins by scintillation proximity assay. Type of data set: cell-based. In a few lines:
(§1)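 Compound at 10^-11–10^-5 M (six 10-fold steps), duplicates; nonspecific binding with 1 µM N/OFQ. IC50 by nonlinear regression, Ki by Cheng–Prusoff; percent inhibition reported at 1 µM.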
On the technique in general: Loss of bound radioactivity is the signal in a displacement assay; it reports binding, not function.

The nature of data set [3]: Half life in human liver microsomes by HPLC/MS/MS analysis. Type of data set: ADME, Microsome. On the technique in general: Liver microsomes are vesicles of endoplasmic reticulum, rich in cytochrome P450 enzymes.
Data set [4] addresses Mu-type opioid receptor (Homo sapiens, UniProt P35372). Put plainly: Displacement of [3H]DAMGO from human recombinant MOP receptor expressed in CHO-K1 cells after 45 mins by scintillation proximity assay. Type of data set: cell-based.
The target in data set [5] is T1, Nociceptin receptor. Kind of data set: Antagonist activity at human recombinant ORL1 receptor expressed in HEK293 cells assessed as inhibition of N/OFQ-induced [35S]GTPgammaS binding to alpha-unit of G-protein after 1.5 hrs by scintillation counting. The data set is classed as functional, cell-based. In a few lines: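 Membranes from HEK-293 cells expressing hNOP receptor, incubated 1.5 h at 25 °C with 10 nM N/OFQ and compound at six concentrations (0.1 nM–10 µM) in 20 mM HEPES pH 7.4, 100 mM NaCl, 5 mM MgCl2, 1 mM EDTA, 5 µM GDP, 400 pM [35S]GTPγS, WGA-SPA beads. Duplicates; NSB with 10 µM unlabelled GTPγS; basal without ligands.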
(Binding of GTPγS marks nucleotide exchange on a G protein.)

The target in data set [6] is T1, Nociceptin receptor. Put plainly: Displacement of [3H]N/OFQ from human recombinant ORL1 receptor expressed in HEK293 cells at 1 uM after 45 mins by scintillation proximity assay. The data set is classed as cell-based. In a few lines:
as §1

T1 sequence (P41146 whole entry): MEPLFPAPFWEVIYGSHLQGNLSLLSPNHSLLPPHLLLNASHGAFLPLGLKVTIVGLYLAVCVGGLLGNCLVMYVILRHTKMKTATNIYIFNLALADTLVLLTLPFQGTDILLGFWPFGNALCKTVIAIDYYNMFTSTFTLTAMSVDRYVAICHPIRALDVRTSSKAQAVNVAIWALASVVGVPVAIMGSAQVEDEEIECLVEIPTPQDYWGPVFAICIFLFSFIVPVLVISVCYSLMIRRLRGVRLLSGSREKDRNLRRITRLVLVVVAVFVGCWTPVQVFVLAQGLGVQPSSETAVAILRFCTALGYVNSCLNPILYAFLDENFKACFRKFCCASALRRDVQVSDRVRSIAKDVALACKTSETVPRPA
Chain of Mu-type opioid receptor (P35372 whole entry): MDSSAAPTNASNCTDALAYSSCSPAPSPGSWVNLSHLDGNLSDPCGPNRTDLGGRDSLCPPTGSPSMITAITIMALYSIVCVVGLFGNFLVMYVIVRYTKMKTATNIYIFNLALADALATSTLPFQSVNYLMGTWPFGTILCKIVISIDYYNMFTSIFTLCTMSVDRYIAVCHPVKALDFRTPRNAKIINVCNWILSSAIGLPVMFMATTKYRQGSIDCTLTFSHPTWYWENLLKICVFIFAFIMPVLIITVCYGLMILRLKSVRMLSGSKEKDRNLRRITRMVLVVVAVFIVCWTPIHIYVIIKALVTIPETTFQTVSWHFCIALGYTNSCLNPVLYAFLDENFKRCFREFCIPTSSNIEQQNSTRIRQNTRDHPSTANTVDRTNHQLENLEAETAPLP

For `Cc1ccccc1C1CCN(CCC(=O)N2c3ccccc3C[C@H]2C(=O)N(C)C)CC1`, the Ratio Ki in data set [1] amounted to 22. For the same compound, the Ki (in general, a measure of affinity in units of concentration, obtained from inhibition or displacement) in data set [2] amounted to 3.03 nM; in data set [4], 67.2 nM. In addition, the half-life (usually how long it takes for the measured level to halve) in data set [3] stood at 24 min. Besides, in data set [5], the IC50 (as a rule, the concentration needed to halve the response being measured) was 44 nM.
`CN(C)C(=O)[C@@H]1Cc2ccccc2N1C(=O)CCN1CCC(c2ccccc2)CC1`: in data set [1], the Ratio Ki stood at 5.9. The Ki in data set [2] came out at 13.6 nM; in data set [4] it was 80.7 nM. Besides, the half-life in data set [3] is 55 min. Moreover, in data set [5], the concentration for half-maximal inhibition (IC50) came out at 138 nM.
Regarding `CN(C)C(=O)[C@@H]1Cc2ccccc2N1C(=O)CCN1CCC(c2ccc(F)cc2)CC1`, the Ki in data set [2] amounted to 9.84 nM; in data set [4] it was 238 nM. In data set [3], this compound came in with a half-life of 82 min. Moreover, in data set [5], the IC50 is 107 nM.
Turning to `Cc1cc(F)ccc1C1CCN(CCC(=O)N2c3ccccc3C[C@H]2C(=O)N(C)C)CC1`, the values for the Ki in data set [2] and in data set [4] were 3.79 nM and 139 nM, respectively. This compound also had a half-life in data set [3] of 43 min. Also, the IC50 in data set [5] is 42 nM.
For `Cc1cccc(C)c1C1CCN(CCC(=O)N2c3ccccc3C[C@H]2C(=O)N(C)C)CC1`, the Ratio Ki in data set [1] is 86. Also, the Ki in data set [2] is 0.96 nM; in data set [4], 82.1 nM. The same compound returned a half-life in data set [3] of 19 min. Further, the concentration for half-maximal inhibition (IC50) in data set [5] was 12 nM.
Take `CN(C)C(=O)[C@@H]1Cc2ccccc2N1C(=O)CCN1CC2CCC(C1)C2c1ccccc1` (stereo not given in full): the inhibition – broadly, the drop in the measured response relative to a control, in per cent – in data set [6] came to 23%. Moreover, the Ki in data set [2] is over 250 nM; in data set [4], 28.4 nM. In addition, the half-life in data set [3] turned out to be 10 min.
As for `CN(C)C(=O)C1Cc2ccccc2N1C(=O)CCN1CC[C@@H]2c3ccccc3CC[C@@H]2C1` (mixture of isomers), the inhibition in data set [6] is 33%. The Ki in data set [2] is over 250 nM.
For `Cc1ccccc1C1CCN(CCC(=O)N2c3ccccc3CC2C(=O)N(C)C)CC1` (racemic), in data set [1], the Ratio Ki is 25. The inhibition constant Ki in data set [2] was 5.55 nM; in data set [4] it was 138 nM. For the same compound, the IC50 in data set [5] is 116 nM.
Regarding `CN(C)C(=O)C1Cc2ccccc2N1C(=O)CCN1CCC(N2CCCCC2)CC1` (racemic), the inhibition entry in data set [6] was “inactive”. Moreover, the Ki was over 250 nM in data set [2] and over 450 nM in data set [4].
In the case of `CCOc1ccccc1N1CCN(CCC(=O)N2c3ccccc3CC2C(=O)N(C)C)CC1` (racemic), the Ratio Ki in data set [1] turned out to be 0.23. In addition, the Ki in data set [2] worked out at 128 nM; in data set [4] it was 29.8 nM.
Turning to `CN(C)C(=O)C1Cc2ccccc2N1C(=O)CCN1CCN(c2ccccc2)CC1` (racemic), the inhibition in data set [6] was 43%. Besides, the Ki is over 250 nM in data set [2] and 397 nM in data set [4]. Besides, the IC50 in data set [5] was determined as 48000 nM.
As for `CN(C)C(=O)C1Cc2ccccc2N1C(=O)CCN1CCN(c2cnccn2)CC1` (racemic), the inhibition in data set [6] worked out at 37%. In addition, the inhibitory constant (Ki) in data set [2] was over 250 nM; in data set [4], 235 nM.
For `CC(c1ccccc1)N1CCN(CCC(=O)N2c3ccccc3CC2C(=O)N(C)C)CC1` (racemic), the inhibition in data set [6] amounted to 21%. Besides, the Ki is over 250 nM in data set [2] and over 450 nM in data set [4].
For `CN(C)C(=O)C1Cc2ccccc2N1C(=O)CCN1CCN(C2CCCCC2)CC1` (racemic) the same measures were 11%, over 250 nM and over 450 nM.
As for `CCC(CC)N1CCN(CCC(=O)N2c3ccccc3CC2C(=O)N(C)C)CC1` (racemic), the values for the Ki in data set [2] and in data set [4] were 101 nM and over 450 nM, respectively.
On to `CCCC(C)N1CCN(CCC(=O)N2c3ccccc3CC2C(=O)N(C)C)CC1` (racemic), for which the inhibition in data set [6] came out at 40%. Also, the Ki in data set [2] is over 250 nM; in data set [4], over 450 nM.
Regarding `CN(C)C(=O)C1Cc2ccccc2N1C(=O)CCN1CCC(c2ccccc2)CC1` (racemic), in data set [1], the Ratio Ki was 19. Further, the results for the Ki in data set [2] and in data set [4] were 26.2 nM and 502 nM, respectively. For the same compound, in data set [5], the IC50 stood at 2300 nM.
For the compound `CN(C)C(=O)C1Cc2ccccc2N1C(=O)CCN1CCC(c2ccccc2F)CC1` (racemic), in data set [2], the Ki was 26.5 nM.
Regarding `CN(C)C(=O)C1Cc2ccccc2N1C(=O)CCN1CCC(c2ccccc2C(F)(F)F)CC1` (racemic), the Ki in data set [2] amounted to 31.5 nM.
For the compound `CN(C)C(=O)C1Cc2ccccc2N1C(=O)CCN1CCC(c2ccccn2)CC1` (racemic), in data set [6], the inhibition result is “inactive”. Further, the Ki in data set [2] is over 250 nM.
With `CN(C)C(=O)C1Cc2ccccc2N1C(=O)CCN1CCC(C2CCCCC2)CC1` (racemic), in data set [2], the Ki amounted to 286 nM.
For `CN(C)C(=O)C1Cc2ccccc2N1C(=O)CCN1CCCC(c2ccccc2)CC1` (racemic), the inhibition in data set [6] came out at 15%. For the same compound, the Ki in data set [2] is over 250 nM.
`Cc1ccccc1N1CCN(CCC(=O)N2c3ccccc3CC2C(=O)N(C)C)CC1` (racemic): the Ratio Ki in data set [1] was 27. In addition, the figures for the inhibitory constant (Ki) in data set [2] and in data set [4] were 11.6 nM and 318 nM, respectively.
Take `Cc1cccc(N2CCN(CCC(=O)N3c4ccccc4CC3C(=O)N(C)C)CC2)c1` (racemic): the inhibition in data set [6] amounted to 13%. Further, in data set [2], the Ki is over 250 nM.
In the case of `Cc1ccc(N2CCN(CCC(=O)N3c4ccccc4CC3C(=O)N(C)C)CC2)c(C)c1` (racemic), the inhibition in data set [6] stood at 25%. In addition, the Ki in data set [2] was over 250 nM.
Take `CN(C)C(=O)C1Cc2ccccc2N1C(=O)CCN1CCN(Cc2ccccc2)CC1` (racemic): the inhibition in data set [6] worked out at 11%. Also, the values for the inhibition constant Ki in data set [2] and in data set [4] were over 250 nM and over 450 nM, respectively.
Consider `CN(C)C(=O)C1Cc2ccccc2N1C(=O)CCN1CCN(C2CCCC2)CC1` (racemic), for which the inhibition in data set [6] is 3%. Besides, the Ki in data set [2] is over 250 nM.
For `CN(C)C(=O)C1Cc2ccccc2N1C(=O)CCN1CCN(C2CCCCCC2)CC1` (racemic) the same measures were 12% and over 250 nM.
Turning to `CN(C)C(=O)C1Cc2ccccc2N1C(=O)CCN1CCN(C2CCCCCCC2)CC1` (racemic), the inhibition in data set [6] came out at 12%. The Ki in data set [2] was over 250 nM.
For `CN(C)C(=O)C1Cc2ccccc2N1C(=O)CCN1Cc2ccccc2C1` (racemic) the same measures were 16% and over 250 nM.
For the compound `CN(C)C(=O)C1Cc2ccccc2N1C(=O)CCN1CCc2ccccc2C1` (racemic), in data set [6], the inhibition was 11%. Besides, the Ki in data set [2] was over 250 nM.
As for `CN(C)C(=O)C1Cc2ccccc2N1C(=O)CCN1Cc2cccc3cccc(c23)C1` (racemic), in data set [6], the inhibition turned out to be 15%. Moreover, the Ki in data set [2] was over 250 nM.
